Test results reported in ChEMBL document CHEMBL2163220 (J Med Chem, 2012).
Changes are numbered by the printed parent chain. pIC50: −log10 of the molar value. Activity calls are given as the source filed them. The rule behind the calls is not given here.

How the values were obtained:
LNCaP = test: Cytotoxicity against human LNCAP cells incubated for 72 hrs by MTT assay; format: functional, cell-based
Outline: (§1)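 MTT assay run across a panel of prostate cancer cell lines.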

[1] = biological target: T1, Androgen receptor (Homo sapiens) (UniProt P10275); test: Antagonist activity at androgen receptor in human LNCaP cells assessed as increase in Maspin protein expression at 1 to 5 uM incubated for 24 hrs by Western blotting
T1 sequence (whole entry): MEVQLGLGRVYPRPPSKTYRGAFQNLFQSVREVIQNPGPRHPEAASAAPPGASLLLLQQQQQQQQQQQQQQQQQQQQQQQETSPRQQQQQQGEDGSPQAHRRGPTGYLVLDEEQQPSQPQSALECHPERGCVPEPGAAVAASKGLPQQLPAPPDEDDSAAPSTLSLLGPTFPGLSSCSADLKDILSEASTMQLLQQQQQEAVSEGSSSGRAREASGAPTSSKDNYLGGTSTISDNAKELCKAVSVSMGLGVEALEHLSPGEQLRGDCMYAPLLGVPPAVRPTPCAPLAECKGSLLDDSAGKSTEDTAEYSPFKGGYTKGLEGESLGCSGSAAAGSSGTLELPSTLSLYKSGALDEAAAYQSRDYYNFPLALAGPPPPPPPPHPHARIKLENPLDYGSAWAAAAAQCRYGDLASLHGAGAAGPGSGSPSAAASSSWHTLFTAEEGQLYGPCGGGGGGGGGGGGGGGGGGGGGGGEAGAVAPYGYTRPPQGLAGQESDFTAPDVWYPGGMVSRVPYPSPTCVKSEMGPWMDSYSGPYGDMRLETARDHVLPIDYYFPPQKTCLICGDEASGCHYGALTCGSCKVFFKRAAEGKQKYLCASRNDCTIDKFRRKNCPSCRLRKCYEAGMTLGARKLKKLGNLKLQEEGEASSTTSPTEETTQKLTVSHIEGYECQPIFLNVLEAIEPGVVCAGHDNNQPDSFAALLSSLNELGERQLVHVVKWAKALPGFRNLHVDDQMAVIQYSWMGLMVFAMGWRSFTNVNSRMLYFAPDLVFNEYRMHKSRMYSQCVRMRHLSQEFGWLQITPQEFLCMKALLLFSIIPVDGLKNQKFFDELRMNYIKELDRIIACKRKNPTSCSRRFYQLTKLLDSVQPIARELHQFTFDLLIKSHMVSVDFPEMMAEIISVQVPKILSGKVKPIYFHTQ

[2] = system: T2, Androgen receptor (Homo sapiens), P10275 [H875Y]; test: Agonist activity at androgen receptor H874Y mutant expressed in human PC3 cells assessed as stimulation of receptor transactivation at 0.1 to 1 uM by luciferase reporter gene assay; format: functional, cell-based; settings: PC-3
T2 sequence (whole entry): T1 sequence (whole entry) with H875Y
Outline: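 Full-length wild-type or mutant AR plasmid transiently transfected into PC-3 cells with MMTV-luc and Renilla luciferase reporters. Cells treated with DMSO vehicle or compound at 0.1 and 1 μM, alone or with 0.1 nM DHT. Luciferase read as relative luciferase units. Run in triplicate.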

[3] = biological target: T1, Androgen receptor (Homo sapiens); test: Antagonist activity at androgen receptor in human LNCaP cells assessed as reduction in DHT-induced PSA expression by luciferase reporter gene assay; format: functional, cell-based
Outline: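 LNCaP cells carrying a PSA-luc reporter were treated with compound at 1 and 2.5 μM in the presence of 1 nM DHT. Fold suppression was calculated relative to 1 nM DHT alone. Run in triplicate.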

[4] = biological target: T1, Androgen receptor (Homo sapiens); test: Antagonist activity at androgen receptor in human PC3 cells assessed as increase in Maspin promoter activity at 2.5 uM by luciferase reporter gene assay; format: functional, cell-based; settings: PC-3
Outline: (§2)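 PC-3 cells were transfected with maspin-luc, with or without cotransfected AR. Cells were exposed to DMSO vehicle or compound at 2.5 and 5 μM. Luciferase activity was measured in triplicate.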

[5] = Cytotoxicity against human C4-2B cells incubated for 72 hrs by MTT assay; format: functional, cell-based; settings: LNCaP C4-2B; outline: as §1
[6] = biological target: T1, Androgen receptor (Homo sapiens); test: Antagonist activity at androgen receptor in human PC3 cells assessed as increase in Maspin promoter activity at 5 uM by luciferase reporter gene assay; format: functional, cell-based; settings: PC-3; outline: as §2
PC-3 = test: Antagonist activity at androgen receptor ARv7 mutant lacking ligand binding domain expressed in human PC3 cells assessed as reduction in DHT-induced receptor transactivation at 1 uM by luciferase reporter gene assay; format: cell-based
Outline: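 AR-v7 (lacks LBD), MMTV-Luc and pRL-TK (Renilla) plasmids transiently transfected into PC-3 cells; cells treated with DMSO vehicle, 0.1 nM DHT, or test compound at 1 μM; transactivation read as luciferase activity (relative luciferase units).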

Activity [1]: Active
Activity [2]: inactive
Activity [3]: Dose-dependent effect
Activity [4]: Active
Activity [6]: Active
Compound: Cc1coc2c1C(=O)C(=O)c1c-2ccc2c1CCCC2(C)C [TANSHINONE IIA]
pIC50 (LNCaP): 6.30
pIC50 [5]: 6.40
Activity (PC-3): inactive
